These results are taken from PubChem BioAssay AID1385 (PCMD, 2008).

What is called inhibition is the drop in the measured response relative to a control, in per cent.

In all, about 200,000 compounds went through this assay and about 170 (0.085%) were called active. The sample holds actives, similar compounds and a random draw of the others, so the mix is not that of the screen. Unmarked numbers belong to inactive results.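 The calls were made as follows: active = inhibition above 40% at the single screening dose; inactive = the rest.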

Chain of DNA repair protein RAD51 homolog 1 (Homo sapiens) (Q06609 whole entry, looked up): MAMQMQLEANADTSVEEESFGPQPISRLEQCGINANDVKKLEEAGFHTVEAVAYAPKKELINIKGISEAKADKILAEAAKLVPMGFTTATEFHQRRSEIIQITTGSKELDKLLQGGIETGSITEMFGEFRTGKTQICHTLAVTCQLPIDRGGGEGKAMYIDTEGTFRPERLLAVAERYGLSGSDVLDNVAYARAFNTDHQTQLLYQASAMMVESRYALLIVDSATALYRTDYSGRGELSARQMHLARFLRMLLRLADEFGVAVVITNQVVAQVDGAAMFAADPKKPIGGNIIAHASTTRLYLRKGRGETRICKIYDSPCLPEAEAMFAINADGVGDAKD

The test deals with DNA repair protein RAD51 homolog 1 (Homo sapiens) (UniProt Q06609). The experiment in a line: human RAD51 strand exchange inhibitors, primary screen, biochemical, fluorescence (AID 1385).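 Also: 0% = DMSO control wells and 100% = blanks with heterologous ssDNA.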 Particulars: hRad51 DNA strand exchange, fluorescence dequenching; at 10 µM; hits give high values. An outline of the steps: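 Material: Human Rad51 nucleoprotein filaments preassembled on unlabelled ssDNA | Also added: Labelled 47-mer dsDNA for strand exchange | Dosing: Single dose, 10 µM final compound | Schedule: 30-min compound preincubation and 15-min exchange, both room temperature | Technique: Fluorescence dequenching at 485/520 nm | Measure: Percent inhibition relative to plate controls and blanks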
With `CCn1c(SCC(=O)Nc2sc(C)c(C)c2C#N)nnc1C1CC1`, the inhibition was -26.7%.
The figure for `Cc1ccc(C)c2c1cc(C)c1nnc(SCC(=O)Nc3cccc(C(=O)O)c3)n12` is 3.44%.
Under `Cc1ncn2cc(-c3ccc(Cl)cc3Cl)[nH]c(=O)c12` stands -9.91%.
Under `COc1ccc2nc(NC(=O)NC3CCCCC3)sc2c1` stands -16.2%; under `CCc1nc(NCCO)c(C#N)c2c1CCCC2`, 18.4%.
For `COC(=O)[C@H](CC(C)C)NC(=O)N1CCCCC1C` (stereo partly specified), the inhibition is -6.96%.
Under `CN1CCc2nc(SC(C(=O)O)c3ccccc3)c(C#N)c(-c3cccs3)c2C1` (stereo unspecified) stands -22.2%; under `Cc1cc(=O)oc2cc(OCC(=O)Nc3nnc(C4CC4)s3)ccc12`, 27.8%.
The figure for `CCCSc1ncccc1C(=O)O` is 14.8%; for `CC(O)c1nc2c(c(=O)n(C)c(=O)n2C)n1C` (stereo unspecified) it is -23.8%; for `O=C(CCl)Nc1cccc(CP(=O)(c2ccccc2)c2ccccc2)c1` it is 3.48%.
Consider `CCn1c(CN2C(=O)CSc3ccccc32)n[nH]c1=S`, for which the inhibition was 3.47%.
As for `Clc1ccc(C[n+]2cc(-c3ccc(Cl)cc3)n3c2CCC3)cc1`, the inhibition was 16.8%.
On to `COCc1cc(=O)[nH]c(-c2ccc(C(F)(F)F)cc2)n1`, for which the inhibition is 7.88%.
The figure for `CCOc1ccc(C2NC(=S)NC3=C2CCc2ccccc23)cc1` (stereo unspecified) is 5.83%; for `COc1ccc(CCNC2=CC(=O)CC(C)(C)C2)cc1` it is 3.57%.
Under `COc1ccc(CCn2ccc(O)c(Cc3ccc(Cl)cc3Cl)c2=O)cc1OC` stands 43.6% (active); under `CCOC(=O)c1cc(C)nc(S(C)(=O)=O)c1C#N`, 16%; under `Cc1ccc2c(c1)nnc1nnc(SCC(=O)O)n12`, 3.89%.
`CC(C)S(=O)(=O)c1csc(NC(=O)Nc2ccc(Cl)cc2)c1Cl`: the inhibition was -3.14%.
The figure for `O=C(C1=C(O)C(=O)N(CCOCCO)C1c1ccccn1)c1cccs1` (stereo unspecified) is 21.9%.
